Assay results: ChEMBL document CHEMBL3612017, “Rigidified A3 Adenosine Receptor Agonists: 1-Deazaadenine Modification Maintains High in Vivo Efficacy” (ACS Med Chem Lett, 2015)

These molecules were tested against Adenosine receptor A2a (Homo sapiens) (UniProt P29274) (assay: Displacement of [3H]2-[p-(2-carboxyethyl)phenyl-ethylamino]-5'-Nethylcarboxamidoadenosine from human adenosine A2A receptor expressed in HEK293 cell membranes at 10 uM). Settings: not given.
Method in brief: (§1)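 Radioligand binding at the human receptor subtypes. Nonspecific binding was defined with adenosine 5′-N-ethyluronamide (10 μM). Ki values came from displacement curves, mean ± SEM, n = 3 unless noted. Single-point data were expressed as % inhibition of binding at 10 μM.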

Adenosine receptor A2a (Homo sapiens), sequence (P29274 whole entry): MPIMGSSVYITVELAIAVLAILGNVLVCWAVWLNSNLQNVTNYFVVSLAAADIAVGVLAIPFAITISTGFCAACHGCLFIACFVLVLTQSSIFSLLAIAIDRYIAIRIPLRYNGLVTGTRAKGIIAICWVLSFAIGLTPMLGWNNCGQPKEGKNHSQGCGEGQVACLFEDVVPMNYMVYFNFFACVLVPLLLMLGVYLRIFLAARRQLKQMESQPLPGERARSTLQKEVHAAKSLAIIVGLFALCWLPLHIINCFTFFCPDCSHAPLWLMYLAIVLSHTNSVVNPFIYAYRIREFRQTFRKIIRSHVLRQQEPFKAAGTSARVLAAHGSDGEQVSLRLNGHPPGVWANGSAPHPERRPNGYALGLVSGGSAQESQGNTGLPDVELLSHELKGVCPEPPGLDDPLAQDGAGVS

Q: `CCCNc1cc(-n2cc(-c3ccc(Cl)s3)nn2)nc2c1ncn2[C@H]1[C@H](O)[C@H](O)[C@]2(C(=O)NC)C[C@H]12` was tested. Which inhibition did it give?
A: 4%

Q: Which inhibition does the source give for `CNC(=O)[C@@]12C[C@@H]1[C@@H](n1cnc3c(NC4CCC4)nc(C#Cc4ccc(Cl)s4)nc31)[C@H](O)[C@@H]2O` here?
A: 34%

Q: How did the inhibition turn out when `CCCNc1cc(C#Cc2ccc(Cl)s2)nc2c1ncn2[C@H]1[C@H](O)[C@H](O)[C@]2(C(=O)NC)C[C@H]12` was run?
A: 11%

Q: How did the inhibition turn out when `CNC(=O)[C@@]12C[C@@H]1[C@@H](n1cnc3c(NCC4CC4)nc(-n4cc(-c5ccc(Cl)s5)nn4)nc31)[C@H](O)[C@@H]2O` was run?
A: 44%

Q: `CNC(=O)[C@@]12C[C@@H]1[C@@H](n1cnc3c(NCC4CCC4)nc(C#Cc4ccc(Cl)s4)nc31)[C@H](O)[C@@H]2O` was tested. Which inhibition did it give?
A: 5%

Q: With `CCCCNc1nc(C#Cc2ccc(Cl)s2)nc2c1ncn2[C@H]1[C@H](O)[C@H](O)[C@]2(C(=O)NC)C[C@H]12` as the molecule, how does the inhibition read?
A: 0%

Q: For `CNC(=O)[C@@]12C[C@@H]1[C@@H](n1cnc3c(NC4CC4)nc(C#Cc4ccc(Cl)s4)nc31)[C@H](O)[C@@H]2O`, which inhibition is on record?
A: 44%

Q: For `CNC(=O)[C@@]12C[C@@H]1[C@@H](n1cnc3c(NCC4CC4)nc(C#Cc4ccc(Cl)s4)nc31)[C@H](O)[C@@H]2O`, which inhibition is on record?
A: 3%

Each molecule was assayed on Mus musculus (assay: Analgesic activity in intraperitoneally dosed mouse chronic constriction injury model of neuropathic pain). Settings: ip.
Assay type: functional

Q: `NCC1(CC(=O)O)CCCCC1` [GABAPENTIN] was tested. Which ED50 did it give?
A: 140 µmol/kg

These molecules were tested on Mus musculus (assay: Analgesic activity in mouse chronic constriction injury model of neuropathic pain assessed as protection of ipsilateral hind paw mechanoallodynia of sciatic nerve at 0.3 to 30 umol/kg administered through oral gavage at point of peak pain on day 7 measured at 3 hrs). Settings: not given.
Assay type: functional
Method in brief: (§2)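 Mice had sciatic nerve chronic constriction injury. Compound was given by oral gavage on day 7, at peak pain. Mechanoallodynia was scored on the ipsilateral and contralateral hind paws at the 1 h and 3 h time points, as % protection. n = 4 per group, some n = 3.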

Q: `CNC(=O)[C@@]12C[C@@H]1[C@@H](n1cnc3c(NC4CCC4)nc(C#Cc4ccc(Cl)s4)nc31)[C@H](O)[C@@H]2O` was tested. Which Activity did it give?
A: 95%

Q: How did the Activity turn out when `CNC(=O)[C@@]12C[C@@H]1[C@@H](n1cnc3c(NCC4CCC4)nc(C#Cc4ccc(Cl)s4)nc31)[C@H](O)[C@@H]2O` was run?
A: 90%

Q: Which Activity does the source give for `CCCCNc1nc(C#Cc2ccc(Cl)s2)nc2c1ncn2[C@H]1[C@H](O)[C@H](O)[C@]2(C(=O)NC)C[C@H]12` here?
A: 24%

Q: `CNC(=O)[C@@]12C[C@@H]1[C@@H](n1cnc3c(NC4CC4)nc(C#Cc4ccc(Cl)s4)nc31)[C@H](O)[C@@H]2O` was tested. Which Activity did it give?
A: 36%

Q: How did the Activity turn out when `CNC(=O)[C@@]12C[C@@H]1[C@@H](n1cnc3c(NCC4CC4)nc(C#Cc4ccc(Cl)s4)nc31)[C@H](O)[C@@H]2O` was run?
A: 85%

These molecules were tested on Mus musculus (assay: Analgesic activity in mouse chronic constriction injury model of neuropathic pain assessed as protection of ipsilateral hind paw mechanoallodynia of sciatic nerve at 0.3 to 30 umol/kg administered through oral gavage at point of peak pain on day 7 relative to control measured at 1 hr). Settings: not given.
Assay type: functional
Method in brief: as §2

Q: `CNC(=O)[C@@]12C[C@@H]1[C@@H](n1cnc3c(NC4CCC4)nc(C#Cc4ccc(Cl)s4)nc31)[C@H](O)[C@@H]2O` was tested. Which Emax did it give?
A: 97%

Q: How did the Emax turn out when `CNC(=O)[C@@]12C[C@@H]1[C@@H](n1cnc3c(NCC4CCC4)nc(C#Cc4ccc(Cl)s4)nc31)[C@H](O)[C@@H]2O` was run?
A: 98%

Q: For `CCCCNc1nc(C#Cc2ccc(Cl)s2)nc2c1ncn2[C@H]1[C@H](O)[C@H](O)[C@]2(C(=O)NC)C[C@H]12`, which Emax is on record?
A: 68%

Q: With `CNC(=O)[C@@]12C[C@@H]1[C@@H](n1cnc3c(NC4CC4)nc(C#Cc4ccc(Cl)s4)nc31)[C@H](O)[C@@H]2O` as the molecule, how does the Emax read?
A: 76%

Q: Which Emax does the source give for `CNC(=O)[C@@]12C[C@@H]1[C@@H](n1cnc3c(NCC4CC4)nc(C#Cc4ccc(Cl)s4)nc31)[C@H](O)[C@@H]2O` here?
A: 94%

What follows are molecules tested on Mus musculus (assay: Analgesic activity in intraperitoneally dosed mouse chronic constriction injury model of neuropathic pain assessed as time of peak protection). Settings: not given.
Assay type: functional

Q: `NCC1(CC(=O)O)CCCCC1` [GABAPENTIN] was tested. Which Time did it give?
A: 1 h

The molecules below were run against T1, Adenosine receptor A3 (Homo sapiens, UniProt P0DMS8) (assay: Displacement of [125I]N6-(4-amino-3-iodobenzyl)adenosine-5'-N-methyluronamide from human adenosine A3 receptor expressed in CHO cell membranes). Settings: not given.
T1 sequence (P0DMS8 whole entry): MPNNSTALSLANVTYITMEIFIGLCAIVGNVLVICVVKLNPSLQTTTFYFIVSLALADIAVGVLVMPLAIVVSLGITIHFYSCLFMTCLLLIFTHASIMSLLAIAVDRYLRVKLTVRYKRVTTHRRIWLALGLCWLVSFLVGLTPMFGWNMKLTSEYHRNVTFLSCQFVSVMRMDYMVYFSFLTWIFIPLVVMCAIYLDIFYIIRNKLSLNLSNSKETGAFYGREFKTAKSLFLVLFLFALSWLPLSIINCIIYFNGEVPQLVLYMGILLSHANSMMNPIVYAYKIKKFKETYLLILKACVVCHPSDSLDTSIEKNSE

Q: `CCCNc1cc(-n2cc(-c3ccc(Cl)s3)nn2)nc2c1ncn2[C@H]1[C@H](O)[C@H](O)[C@]2(C(=O)NC)C[C@H]12` was tested. Which Ki did it give?
A: 110 nM

Q: `CNC(=O)[C@@]12C[C@@H]1[C@@H](n1cnc3c(NC4CCC4)nc(C#Cc4ccc(Cl)s4)nc31)[C@H](O)[C@@H]2O` was tested. Which Ki did it give?
A: 4.5 nM

Q: `CCCNc1cc(C#Cc2ccc(Cl)s2)nc2c1ncn2[C@H]1[C@H](O)[C@H](O)[C@]2(C(=O)NC)C[C@H]12` was tested. Which Ki did it give?
A: 38 nM

Q: `CNC(=O)[C@@]12C[C@@H]1[C@@H](n1cnc3c(NCC4CC4)nc(-n4cc(-c5ccc(Cl)s5)nn4)nc31)[C@H](O)[C@@H]2O` was tested. Which Ki did it give?
A: 9.4 nM

Q: With `CNC(=O)[C@@]12C[C@@H]1[C@@H](n1cnc3c(NCC4CCC4)nc(C#Cc4ccc(Cl)s4)nc31)[C@H](O)[C@@H]2O` as the molecule, how does the Ki read?
A: 15 nM

Q: `CCCCNc1nc(C#Cc2ccc(Cl)s2)nc2c1ncn2[C@H]1[C@H](O)[C@H](O)[C@]2(C(=O)NC)C[C@H]12` was tested. Which Ki did it give?
A: 2.9 nM

Q: With `CNC(=O)[C@@]12C[C@@H]1[C@@H](n1cnc3c(NC4CC4)nc(C#Cc4ccc(Cl)s4)nc31)[C@H](O)[C@@H]2O` as the molecule, how does the Ki read?
A: 1 nM

Q: How did the Ki turn out when `CNC(=O)[C@@]12C[C@@H]1[C@@H](n1cnc3c(NCC4CC4)nc(C#Cc4ccc(Cl)s4)nc31)[C@H](O)[C@@H]2O` was run?
A: 7.9 nM

What follows are molecules tested against T2, Adenosine receptor A1 (Homo sapiens) (UniProt P30542) (assay: Displacement of [3H]N6-R-phenylisopropyladenosine from human adenosine A1 receptor expressed in CHO cell membranes at 10 uM). Settings: not given.
T2 sequence (whole entry): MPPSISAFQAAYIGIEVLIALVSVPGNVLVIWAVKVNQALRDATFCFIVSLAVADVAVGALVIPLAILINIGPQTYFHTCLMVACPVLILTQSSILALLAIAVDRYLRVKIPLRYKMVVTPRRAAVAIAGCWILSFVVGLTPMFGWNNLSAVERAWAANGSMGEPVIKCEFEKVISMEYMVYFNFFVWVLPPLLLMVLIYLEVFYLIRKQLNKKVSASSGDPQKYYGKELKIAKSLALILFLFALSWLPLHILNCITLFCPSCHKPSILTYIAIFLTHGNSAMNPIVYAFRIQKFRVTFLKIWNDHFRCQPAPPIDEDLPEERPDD
Method in brief: as §1

Q: `CCCNc1cc(-n2cc(-c3ccc(Cl)s3)nn2)nc2c1ncn2[C@H]1[C@H](O)[C@H](O)[C@]2(C(=O)NC)C[C@H]12` was tested. Which inhibition did it give?
A: 44%

Q: Which inhibition does the source give for `CNC(=O)[C@@]12C[C@@H]1[C@@H](n1cnc3c(NC4CCC4)nc(C#Cc4ccc(Cl)s4)nc31)[C@H](O)[C@@H]2O` here?
A: 39%

Q: With `CNC(=O)[C@@]12C[C@@H]1[C@@H](n1cnc3c(NCC4CCC4)nc(C#Cc4ccc(Cl)s4)nc31)[C@H](O)[C@@H]2O` as the molecule, how does the inhibition read?
A: 34%

Q: With `CCCCNc1nc(C#Cc2ccc(Cl)s2)nc2c1ncn2[C@H]1[C@H](O)[C@H](O)[C@]2(C(=O)NC)C[C@H]12` as the molecule, how does the inhibition read?
A: 6%

Q: `CNC(=O)[C@@]12C[C@@H]1[C@@H](n1cnc3c(NC4CC4)nc(C#Cc4ccc(Cl)s4)nc31)[C@H](O)[C@@H]2O` was tested. Which inhibition did it give?
A: 47%

Q: Which inhibition does the source give for `CNC(=O)[C@@]12C[C@@H]1[C@@H](n1cnc3c(NCC4CC4)nc(C#Cc4ccc(Cl)s4)nc31)[C@H](O)[C@@H]2O` here?
A: 24%

These molecules were tested against T3, Adenosine receptor A1 (Homo sapiens, UniProt P30542) (assay: Displacement of [3H]N6-R-phenylisopropyladenosine from human adenosine A1 receptor expressed in CHO cell membranes). Settings: not given.
T3 sequence (P30542 whole entry): T2 sequence (whole entry)
Method in brief: as §1

Q: With `CCCNc1cc(C#Cc2ccc(Cl)s2)nc2c1ncn2[C@H]1[C@H](O)[C@H](O)[C@]2(C(=O)NC)C[C@H]12` as the molecule, how does the Ki read?
A: 2440 nM

Q: `CNC(=O)[C@@]12C[C@@H]1[C@@H](n1cnc3c(NCC4CC4)nc(-n4cc(-c5ccc(Cl)s5)nn4)nc31)[C@H](O)[C@@H]2O` was tested. Which Ki did it give?
A: 1350 nM

The molecules below were run on Mus musculus (assay: Analgesic activity in mouse chronic constriction injury model of neuropathic pain assessed as time of peak protection at 0.3 to 30 umol/kg administered through oral gavage at point of peak pain on day 7). Settings: not given.
Assay type: functional
Method in brief: as §2

Q: `CNC(=O)[C@@]12C[C@@H]1[C@@H](n1cnc3c(NC4CCC4)nc(C#Cc4ccc(Cl)s4)nc31)[C@H](O)[C@@H]2O` was tested. Which Time did it give?
A: 1 h

Q: For `CNC(=O)[C@@]12C[C@@H]1[C@@H](n1cnc3c(NCC4CCC4)nc(C#Cc4ccc(Cl)s4)nc31)[C@H](O)[C@@H]2O`, which Time is on record?
A: 1 h

Q: Which Time does the source give for `CCCCNc1nc(C#Cc2ccc(Cl)s2)nc2c1ncn2[C@H]1[C@H](O)[C@H](O)[C@]2(C(=O)NC)C[C@H]12` here?
A: 1 h

Q: `CNC(=O)[C@@]12C[C@@H]1[C@@H](n1cnc3c(NC4CC4)nc(C#Cc4ccc(Cl)s4)nc31)[C@H](O)[C@@H]2O` was tested. Which Time did it give?
A: 1 h

Q: With `CNC(=O)[C@@]12C[C@@H]1[C@@H](n1cnc3c(NCC4CC4)nc(C#Cc4ccc(Cl)s4)nc31)[C@H](O)[C@@H]2O` as the molecule, how does the Time read?
A: 1 h

These molecules were tested on Mus musculus (assay: Effect on contralateral side hind paw in mouse chronic constriction injury model of neuropathic pain at 0.3 to 30 umol/kg administered through oral gavage at point of peak pain on day 7). Settings: in vivo.
Assay type: ADME, organism-based
Method in brief: as §2

Q: How did the Activity turn out when `CNC(=O)[C@@]12C[C@@H]1[C@@H](n1cnc3c(NC4CCC4)nc(C#Cc4ccc(Cl)s4)nc31)[C@H](O)[C@@H]2O` was run?
A: Non-toxic

Q: Which Activity does the source give for `CNC(=O)[C@@]12C[C@@H]1[C@@H](n1cnc3c(NCC4CCC4)nc(C#Cc4ccc(Cl)s4)nc31)[C@H](O)[C@@H]2O` here?
A: Non-toxic

Q: With `CCCCNc1nc(C#Cc2ccc(Cl)s2)nc2c1ncn2[C@H]1[C@H](O)[C@H](O)[C@]2(C(=O)NC)C[C@H]12` as the molecule, how does the Activity read?
A: Non-toxic

Q: For `CNC(=O)[C@@]12C[C@@H]1[C@@H](n1cnc3c(NC4CC4)nc(C#Cc4ccc(Cl)s4)nc31)[C@H](O)[C@@H]2O`, which Activity is on record?
A: Non-toxic

Q: Which Activity does the source give for `CNC(=O)[C@@]12C[C@@H]1[C@@H](n1cnc3c(NCC4CC4)nc(C#Cc4ccc(Cl)s4)nc31)[C@H](O)[C@@H]2O` here?
A: Non-toxic
